# Results taken from ChEMBL document CHEMBL5303300, “EUbOPEN Chemogenomics Library - Multiplex” (2023).
# “And” between values parts separate entries of the source, which are not always exact repeats. Equal entries are not always repeated.
# How the values were obtained:
# Type in all cases: toxicity, cell-based
# HEK-293T = assay: Multiplex assay against HEK293T; conditions: human, number of replicates 2
# How it was run: (§1)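 Imaging took place on a CQ1 microscope at 37°C and 5% CO2 once compound had been added to live cells stained at seeding with Hoechst33342, BioTracker Green Microtubule Cytoskeleton Dye, MitoTracker Red and Annexin V Alexa Fluor 680. CellPathfinder machine-learning gating classed cells as Hoechst high-intensity objects or normal cells, classed normal cells as having healthy, pyknosed or fragmented nuclei, and classed pyknosed cells as mitotic or apoptotic. Tubulin, mitochondrial-mass and membrane-permeability phenotypes are per cents of the healthy-nucleus cells.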
# Fibroblast = assay: Multiplex assay against human fibroblast; conditions: number of replicates 2; how it was run: as §1
# U2OS = assay: Multiplex assay against U2OS; conditions: human, number of replicates 2; how it was run: as §1
# [1] = 12 h, 1 µM, compound concentration 1 uM
# [2] = 12 h, 10 µM, compound concentration 10 uM
# [3] = 24 h, 1 µM, compound concentration 1 uM
# [4] = 24 h, 10 µM, compound concentration 10 uM
# [5] = 48 h, 1 µM, compound concentration 1 uM
# [6] = 48 h, 10 µM, compound concentration 10 uM
smiles,measurement,setting,value
C=CC(=O)Nc1ccc2[nH]c(=O)n(C3CCN(Cc4ccc(-c5ccc6c(c5)NC(=O)CO6)cc4)CC3)c2c1 [RL2578],Population Apoptotic (%),HEK-293T; [1],38% and 52%
same,Population Fragmented Nuclei (%),HEK-293T; [1],3%
same,Population Healthy Nuclei (%),HEK-293T; [1],85%
same,Population Hoechst High Intensity Objects (%),HEK-293T; [1],8% and 6%
same,Population Membrane Permeable-Phenotype (%),HEK-293T; [1],4% and 5%
same,Population Mitochondria Different-Phenotype (%),HEK-293T; [1],17%
same,Population Mitotic Cells (%),HEK-293T; [1],61% and 47%
same,Population Normal (%),HEK-293T; [1],91% and 93%
same,Population Pyknosed Nuclei (%),HEK-293T; [1],10% and 11%
same,Population Tubulin-Different-Phenotype (%),HEK-293T; [1],66% and 57%
same,Total Cell Count,HEK-293T; [1],749 and 364
same,Population Apoptotic (%),HEK-293T; [2],39% and 60%
same,Population Fragmented Nuclei (%),HEK-293T; [2],2% and 1%
same,Population Healthy Nuclei (%),HEK-293T; [2],92% and 89%
same,Population Hoechst High Intensity Objects (%),HEK-293T; [2],6% and 10%
same,Population Membrane Permeable-Phenotype (%),HEK-293T; [2],10% and 6%
same,Population Mitochondria Different-Phenotype (%),HEK-293T; [2],39%
same,Population Mitotic Cells (%),HEK-293T; [2],60% and 40%
same,Population Normal (%),HEK-293T; [2],93% and 89%
same,Population Pyknosed Nuclei (%),HEK-293T; [2],4% and 8%
same,Population Tubulin-Different-Phenotype (%),HEK-293T; [2],97% and 96%
same,Total Cell Count,HEK-293T; [2],579 and 597
same,Population Apoptotic (%),HEK-293T; [3],44% and 59%
same,Population Fragmented Nuclei (%),HEK-293T; [3],6% and 4%
same,Population Healthy Nuclei (%),HEK-293T; [3],86% and 88%
same,Population Hoechst High Intensity Objects (%),HEK-293T; [3],4%
same,Population Membrane Permeable-Phenotype (%),HEK-293T; [3],4% and 3%
same,Population Mitochondria Different-Phenotype (%),HEK-293T; [3],7% and 9%
same,Population Mitotic Cells (%),HEK-293T; [3],56% and 40%
same,Population Normal (%),HEK-293T; [3],95%
same,Population Pyknosed Nuclei (%),HEK-293T; [3],6% and 7%
same,Population Tubulin-Different-Phenotype (%),HEK-293T; [3],42% and 38%
same,Total Cell Count,HEK-293T; [3],1138 and 534
same,Population Apoptotic (%),HEK-293T; [4],53% and 81%
same,Population Fragmented Nuclei (%),HEK-293T; [4],3% and 4%
same,Population Healthy Nuclei (%),HEK-293T; [4],93% and 90%
same,Population Hoechst High Intensity Objects (%),HEK-293T; [4],8% and 9%
same,Population Membrane Permeable-Phenotype (%),HEK-293T; [4],5% and 2%
same,Population Mitochondria Different-Phenotype (%),HEK-293T; [4],35% and 46%
same,Population Mitotic Cells (%),HEK-293T; [4],46% and 18%
same,Population Normal (%),HEK-293T; [4],91% and 90%
same,Population Pyknosed Nuclei (%),HEK-293T; [4],2% and 4%
same,Population Tubulin-Different-Phenotype (%),HEK-293T; [4],90% and 94%
same,Total Cell Count,HEK-293T; [4],626 and 621
same,Population Apoptotic (%),HEK-293T; [5],16% and 19%
same,Population Fragmented Nuclei (%),HEK-293T; [5],15% and 13%
same,Population Healthy Nuclei (%),HEK-293T; [5],81% and 82%
same,Population Hoechst High Intensity Objects (%),HEK-293T; [5],8% and 7%
same,Population Membrane Permeable-Phenotype (%),HEK-293T; [5],6% and 4%
same,Population Mitochondria Different-Phenotype (%),HEK-293T; [5],0% and 2%
same,Population Mitotic Cells (%),HEK-293T; [5],83% and 80%
same,Population Normal (%),HEK-293T; [5],91% and 92%
same,Population Pyknosed Nuclei (%),HEK-293T; [5],2% and 3%
same,Population Tubulin-Different-Phenotype (%),HEK-293T; [5],18% and 21%
same,Total Cell Count,HEK-293T; [5],2736 and 1194
same,Population Apoptotic (%),HEK-293T; [6],32% and 60%
same,Population Fragmented Nuclei (%),HEK-293T; [6],11% and 7%
same,Population Healthy Nuclei (%),HEK-293T; [6],84% and 86%
same,Population Hoechst High Intensity Objects (%),HEK-293T; [6],13%
same,Population Membrane Permeable-Phenotype (%),HEK-293T; [6],3% and 1%
same,Population Mitochondria Different-Phenotype (%),HEK-293T; [6],15% and 25%
same,Population Mitotic Cells (%),HEK-293T; [6],67% and 40%
same,Population Normal (%),HEK-293T; [6],86%
same,Population Pyknosed Nuclei (%),HEK-293T; [6],4% and 6%
same,Population Tubulin-Different-Phenotype (%),HEK-293T; [6],71% and 82%
same,Total Cell Count,HEK-293T; [6],795 and 718
same,Population Apoptotic (%),Fibroblast; [1],34% and 40%
same,Population Fragmented Nuclei (%),Fibroblast; [1],12% and 8%
same,Population Healthy Nuclei (%),Fibroblast; [1],72% and 66%
same,Population Hoechst High Intensity Objects (%),Fibroblast; [1],0%
same,Population Membrane Permeable-Phenotype (%),Fibroblast; [1],4%
same,Population Mitochondria Different-Phenotype (%),Fibroblast; [1],3%
same,Population Mitotic Cells (%),Fibroblast; [1],65% and 60%
same,Population Normal (%),Fibroblast; [1],100%
same,Population Pyknosed Nuclei (%),Fibroblast; [1],15% and 25%
same,Population Tubulin-Different-Phenotype (%),Fibroblast; [1],13% and 15%
same,Total Cell Count,Fibroblast; [1],173 and 180
same,Population Apoptotic (%),Fibroblast; [2],46% and 29%
same,Population Fragmented Nuclei (%),Fibroblast; [2],26% and 23%
same,Population Healthy Nuclei (%),Fibroblast; [2],65% and 67%
same,Population Hoechst High Intensity Objects (%),Fibroblast; [2],0%
same,Population Membrane Permeable-Phenotype (%),Fibroblast; [2],5% and 4%
same,Population Mitochondria Different-Phenotype (%),Fibroblast; [2],0% and 4%
same,Population Mitotic Cells (%),Fibroblast; [2],53% and 70%
same,Population Normal (%),Fibroblast; [2],99% and 100%
same,Population Pyknosed Nuclei (%),Fibroblast; [2],8%
same,Population Tubulin-Different-Phenotype (%),Fibroblast; [2],45% and 35%
same,Total Cell Count,Fibroblast; [2],324 and 315
same,Population Apoptotic (%),Fibroblast; [3],48% and 55%
same,Population Fragmented Nuclei (%),Fibroblast; [3],6% and 14%
same,Population Healthy Nuclei (%),Fibroblast; [3],73% and 65%
same,Population Hoechst High Intensity Objects (%),Fibroblast; [3],0%
same,Population Membrane Permeable-Phenotype (%),Fibroblast; [3],3%
same,Population Mitochondria Different-Phenotype (%),Fibroblast; [3],4% and 0%
same,Population Mitotic Cells (%),Fibroblast; [3],51% and 44%
same,Population Normal (%),Fibroblast; [3],100%
same,Population Pyknosed Nuclei (%),Fibroblast; [3],19% and 20%
same,Population Tubulin-Different-Phenotype (%),Fibroblast; [3],18% and 19%
same,Total Cell Count,Fibroblast; [3],169 and 214
same,Population Apoptotic (%),Fibroblast; [4],63% and 50%
same,Population Fragmented Nuclei (%),Fibroblast; [4],29% and 26%
same,Population Healthy Nuclei (%),Fibroblast; [4],65% and 69%
same,Population Hoechst High Intensity Objects (%),Fibroblast; [4],0%
same,Population Membrane Permeable-Phenotype (%),Fibroblast; [4],2%
same,Population Mitochondria Different-Phenotype (%),Fibroblast; [4],5% and 4%
same,Population Mitotic Cells (%),Fibroblast; [4],36% and 50%
same,Population Normal (%),Fibroblast; [4],99%
same,Population Pyknosed Nuclei (%),Fibroblast; [4],5% and 3%
same,Population Tubulin-Different-Phenotype (%),Fibroblast; [4],36% and 24%
same,Total Cell Count,Fibroblast; [4],377 and 407
same,Population Apoptotic (%),Fibroblast; [5],86% and 67%
same,Population Fragmented Nuclei (%),Fibroblast; [5],14% and 17%
same,Population Healthy Nuclei (%),Fibroblast; [5],71% and 65%
same,Population Hoechst High Intensity Objects (%),Fibroblast; [5],0%
same,Population Membrane Permeable-Phenotype (%),Fibroblast; [5],5% and 6%
same,Population Mitochondria Different-Phenotype (%),Fibroblast; [5],0%
same,Population Mitotic Cells (%),Fibroblast; [5],13% and 32%
same,Population Normal (%),Fibroblast; [5],100% and 99%
same,Population Pyknosed Nuclei (%),Fibroblast; [5],14% and 17%
same,Population Tubulin-Different-Phenotype (%),Fibroblast; [5],14% and 8%
same,Total Cell Count,Fibroblast; [5],160 and 217
same,Population Apoptotic (%),Fibroblast; [6],78% and 76%
same,Population Fragmented Nuclei (%),Fibroblast; [6],29%
same,Population Healthy Nuclei (%),Fibroblast; [6],66% and 67%
same,Population Hoechst High Intensity Objects (%),Fibroblast; [6],0%
same,Population Membrane Permeable-Phenotype (%),Fibroblast; [6],0% and 2%
same,Population Mitochondria Different-Phenotype (%),Fibroblast; [6],2% and 1%
same,Population Mitotic Cells (%),Fibroblast; [6],21% and 23%
same,Population Normal (%),Fibroblast; [6],100% and 99%
same,Population Pyknosed Nuclei (%),Fibroblast; [6],4% and 2%
same,Population Tubulin-Different-Phenotype (%),Fibroblast; [6],18% and 13%
same,Total Cell Count,Fibroblast; [6],424 and 452
same,Population Fragmented Nuclei (%),U2OS; [1],5% and 4%
same,Population Healthy Nuclei (%),U2OS; [1],66% and 83%
same,Population Hoechst High Intensity Objects (%),U2OS; [1],0%
same,Population Mitochondria Different-Phenotype (%),U2OS; [1],4% and 0%
same,Population Normal (%),U2OS; [1],100%
same,Population Pyknosed Nuclei (%),U2OS; [1],27% and 11%
same,Population Tubulin-Different-Phenotype (%),U2OS; [1],58% and 84%
same,Population Apoptotic (%),U2OS; [2],66%
same,Population Fragmented Nuclei (%),U2OS; [2],18% and 9%
same,Population Healthy Nuclei (%),U2OS; [2],57% and 80%
same,Population Hoechst High Intensity Objects (%),U2OS; [2],0%
same,Population Membrane Permeable-Phenotype (%),U2OS; [2],13% and 7%
same,Population Mitochondria Different-Phenotype (%),U2OS; [2],13% and 30%
same,Population Mitotic Cells (%),U2OS; [2],33%
same,Population Normal (%),U2OS; [2],100%
same,Population Pyknosed Nuclei (%),U2OS; [2],23% and 9%
same,Population Tubulin-Different-Phenotype (%),U2OS; [2],31% and 46%
same,Population Apoptotic (%),U2OS; [3],85% and 74%
same,Population Fragmented Nuclei (%),U2OS; [3],8% and 4%
same,Population Healthy Nuclei (%),U2OS; [3],75% and 86%
same,Population Hoechst High Intensity Objects (%),U2OS; [3],0%
same,Population Membrane Permeable-Phenotype (%),U2OS; [3],11% and 1%
same,Population Mitochondria Different-Phenotype (%),U2OS; [3],8% and 2%
same,Population Mitotic Cells (%),U2OS; [3],14% and 25%
same,Population Normal (%),U2OS; [3],100%
same,Population Pyknosed Nuclei (%),U2OS; [3],15% and 9%
same,Population Tubulin-Different-Phenotype (%),U2OS; [3],76% and 87%
same,Population Apoptotic (%),U2OS; [4],61% and 54%
same,Population Fragmented Nuclei (%),U2OS; [4],9% and 8%
same,Population Healthy Nuclei (%),U2OS; [4],54% and 78%
same,Population Hoechst High Intensity Objects (%),U2OS; [4],1% and 0%
same,Population Membrane Permeable-Phenotype (%),U2OS; [4],0% and 5%
same,Population Mitotic Cells (%),U2OS; [4],38% and 45%
same,Population Normal (%),U2OS; [4],98% and 99%
same,Population Pyknosed Nuclei (%),U2OS; [4],35% and 12%
same,Population Tubulin-Different-Phenotype (%),U2OS; [4],39% and 47%
same,Population Apoptotic (%),U2OS; [5],83% and 70%
same,Population Healthy Nuclei (%),U2OS; [5],68% and 90%
same,Population Hoechst High Intensity Objects (%),U2OS; [5],0%
same,Population Membrane Permeable-Phenotype (%),U2OS; [5],8% and 0%
same,Population Mitochondria Different-Phenotype (%),U2OS; [5],4% and 0%
same,Population Mitotic Cells (%),U2OS; [5],16% and 30%
same,Population Normal (%),U2OS; [5],100%
same,Population Pyknosed Nuclei (%),U2OS; [5],16% and 6%
same,Population Tubulin-Different-Phenotype (%),U2OS; [5],80% and 84%
same,Population Apoptotic (%),U2OS; [6],76% and 68%
same,Population Fragmented Nuclei (%),U2OS; [6],13% and 10%
same,Population Healthy Nuclei (%),U2OS; [6],53% and 70%
same,Population Hoechst High Intensity Objects (%),U2OS; [6],0% and 1%
same,Population Membrane Permeable-Phenotype (%),U2OS; [6],10% and 5%
same,Population Mitochondria Different-Phenotype (%),U2OS; [6],7% and 18%
same,Population Mitotic Cells (%),U2OS; [6],23% and 31%
same,Population Normal (%),U2OS; [6],100% and 98%
same,Population Pyknosed Nuclei (%),U2OS; [6],32% and 19%
same,Population Tubulin-Different-Phenotype (%),U2OS; [6],71% and 59%
